Measurements from ChEMBL document CHEMBL1137218, “Long hydrocarbon chain ether diols and ether diacids that favorably alter lipid disorders in vivo” (J Med Chem, 2004).

Key:
Rattus norvegicus [1] = test: Blood glucose levels in female obese rats two weeks post treatment at 3 mg/kg oral dose; pretreatment value = 117 mg/dL; format: functional
Rattus norvegicus [2] = test: Serum HDL cholesterol levels in female obese rats one week post treatment at 3 mg/kg oral dose; pretreatment value = 59 mg/dL; format: functional
Rattus norvegicus [3] = test: Serum Triglyceride levels in female obese rats one week post treatment at 30 mg/kg oral dose; pretreatment value = 1240 mg/dL; format: functional
Rattus norvegicus [4] = test: Serum Triglyceride levels in female obese rats two weeks post treatment at 10 mg/kg oral dose; pretreatment value = 943 mg/dL; format: functional
Rattus norvegicus [5] = test: Blood glucose levels in female obese rats one week post treatment at 30 mg/kg oral dose; pretreatment value = 109 mg/dL; format: functional
Rattus norvegicus [6] = test: Serum Triglyceride levels in female obese rats one week post treatment at 10 mg/kg oral dose; pretreatment value = 943 mg/dL; format: functional
Rattus norvegicus [7] = test: Serum Triglyceride levels in female obese rats two weeks post treatment at 3 mg/kg oral dose; pretreatment value = 769 mg/dL; format: functional
Rattus norvegicus [8] = test: Serum HDL cholesterol levels in female obese rats one week post treatment at 30 mg/kg oral dose; pretreatment value = 42 mg/dL; format: functional
Rattus norvegicus [9] = test: Serum HDL cholesterol levels in female obese rats one week post treatment at 100 mg/kg oral dose; pretreatment value = 59 mg/dL; format: functional
Rattus norvegicus [10] = test: Serum HDL cholesterol levels in female obese rats two weeks post treatment at 30 mg/kg oral dose; pretreatment value = 42 mg/dL; format: functional
Rattus norvegicus [11] = test: Serum HDL cholesterol levels in female obese rats two weeks post treatment at 100 mg/kg oral dose; pretreatment value = 59 mg/dL; format: functional
Rattus norvegicus [12] = test: Insulin levels in female obese rats two weeks post treatment at 30 mg/kg oral dose; pretreatment value = 9.3 ng/mL; format: functional
Rattus norvegicus [13] = test: Insulin levels in female obese rats two weeks post treatment at 100 mg/kg oral dose; pretreatment value = 12.7 ng/mL; format: functional
Rattus norvegicus [14] = test: Serum NEFA levels in female obese rats one week post treatment at 10 mg/kg oral dose; pretreatment value = 1.2 mg/dL; format: functional
Rattus norvegicus [15] = test: Insulin levels in female obese rats one week post treatment at 30 mg/kg oral dose; pretreatment value = 9.3 ng/mL; format: functional
Rattus norvegicus [16] = test: Insulin levels in female obese rats one week post treatment at 10 mg/kg oral dose; pretreatment value = 8.2 ng/mLL; format: functional
Rattus norvegicus [17] = test: Insulin levels in female obese rats two weeks post treatment at 3 mg/kg oral dose; pretreatment value = 12.9 ng/mL; format: functional
Rattus norvegicus [18] = test: Serum NEFA levels in female obese rats two weeks post treatment at 10 mg/kg oral dose; pretreatment value = 1.2 mg/dL; format: functional
Rattus norvegicus [19] = test: Serum HDL cholesterol levels in female obese rats one week post treatment at 10 mg/kg oral dose; pretreatment value = 56 mg/dL; format: functional
Rattus norvegicus [20] = test: Serum Non-HDL cholesterol levels in female obese rats one week post treatment at 3 mg/kg oral dose; pretreatment value = 21 mg/dL; format: functional
Method in brief: (§1)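 Female obese Zucker fatty rats (10–12 weeks, 400–500 g), once-daily oral gavage in 20% EtOH/80% PEG-200 (v/v) for up to 14 days. Serum drawn after a 6 h fast, pre-dose and at days 7 and 14. Non-HDL cholesterol is serum total cholesterol times the percent area of the non-HDL peaks in a Superose 6HR gel-filtration profile with on-line cholesterol detection. n = 4 per dose.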

Rattus norvegicus [21] = test: Serum Non-HDL cholesterol levels in female obese rats two weeks post treatment at 3 mg/kg oral dose; pretreatment value = 21 mg/dL; format: functional; method in brief: as §1
Rattus norvegicus [22] = test: Serum Non-HDL cholesterol levels in female obese rats two weeks post treatment at 10 mg/kg oral dose; pretreatment value = 25 mg/dL; format: functional; method in brief: as §1
Rattus norvegicus [23] = test: Blood glucose levels in female obese rats two weeks post treatment at 3 mg/kg oral dose; pretreatment value = 115 mg/dL; format: functional
Rattus norvegicus [24] = test: Serum Triglyceride levels in female obese rats one week post treatment at 10 mg/kg oral dose; pretreatment value = 1185 mg/dL; format: functional
Rattus norvegicus [25] = test: Serum Triglyceride levels in female obese rats one week post treatment at 30 mg/kg oral dose; pretreatment value = 1004 mg/dL; format: functional
Rattus norvegicus [26] = test: Serum NEFA levels in female obese rats two weeks post treatment at 100 mg/kg oral dose; pretreatment value = 1.2 mg/dL; format: functional
Rattus norvegicus [27] = test: Blood glucose levels in female obese rats one week post treatment at 30 mg/kg oral dose; pretreatment value = 106 mg/dL; format: functional
Rattus norvegicus [28] = test: Serum HDL cholesterol levels in female obese rats one week post treatment at 3 mg/kg oral dose; pretreatment value = 57 mg/dL; format: functional
Rattus norvegicus [29] = test: Serum Triglyceride levels in female obese rats one week post treatment at 100 mg/kg oral dose; pretreatment value = 1068 mg/dL; format: functional
Rattus norvegicus [30] = test: Serum Triglyceride levels in female obese rats two weeks post treatment at 30 mg/kg oral dose; pretreatment value = 1004 mg/dL; format: functional
Rattus norvegicus [31] = test: Serum HDL cholesterol levels in female obese rats one week post treatment at 100 mg/kg oral dose; pretreatment value = 58 mg/dL; format: functional
Rattus norvegicus [32] = test: Serum Triglyceride levels in female obese rats two weeks post treatment at 100 mg/kg oral dose; pretreatment value = 1068 mg/dL; format: functional
Rattus norvegicus [33] = test: Blood glucose levels in female obese rats two weeks post treatment at 10 mg/kg oral dose; pretreatment value = 110 mg/dL; format: functional
Rattus norvegicus [34] = test: Blood glucose levels in female obese rats two weeks post treatment at 30 mg/kg oral dose; pretreatment value = 106 mg/dL; format: functional
Rattus norvegicus [35] = test: Serum HDL cholesterol levels in female obese rats two weeks post treatment at 100 mg/kg oral dose; pretreatment value = 58 mg/dL; format: functional
Rattus norvegicus [36] = test: Insulin levels in female obese rats two weeks post treatment at 3 mg/kg oral dose; pretreatment value = 13.3 ng/mL; format: functional
Rattus norvegicus [37] = test: Insulin levels in female obese rats one week post treatment at 3 mg/kg oral dose; pretreatment value = 13.3 ng/mL; format: functional
Rattus norvegicus [38] = test: Insulin levels in female obese rats one week post treatment at 10 mg/kg oral dose; pretreatment value = 8.8 […]; format: functional
Rattus norvegicus [39] = test: Insulin levels in female obese rats one week post treatment at 30 mg/kg oral dose; pretreatment value = 9 ng/mL; format: functional
Rattus norvegicus [40] = test: Insulin levels in female obese rats two weeks post treatment at 30 mg/kg oral dose; pretreatment value = 9 ng/mL; format: functional
Rattus norvegicus [41] = test: Serum Non-HDL cholesterol levels in female obese rats one week post treatment at 3 mg/kg oral dose; pretreatment value = 29 mg/dL; format: functional; method in brief: as §1
Rattus norvegicus [42] = test: Insulin levels in female obese rats two weeks post treatment at 100 mg/kg oral dose; pretreatment value = 8.6 ng/mL; format: functional
Rattus norvegicus [43] = test: Serum Non-HDL cholesterol levels in female obese rats two weeks post treatment at 3 mg/kg oral dose; pretreatment value = 29 mg/dL
Rattus norvegicus [44] = test: Serum Non-HDL cholesterol levels in female obese rats one week post treatment at 10 mg/kg oral dose; pretreatment value = 33 mg/dL

## CC(C)(CO)CCCCOCCCCC(C)(C)CO
Rattus norvegicus [1]
  Activity: 119 mg/dL
Rattus norvegicus [2]
  Activity: 70 mg/dL
Rattus norvegicus [3]
  Activity: 271 mg/dL
Rattus norvegicus [4]
  Activity: 706 mg/dL
Rattus norvegicus [5]
  Activity: 140 mg/dL
Rattus norvegicus [6]
  Activity: 629 mg/dL
Rattus norvegicus [7]
  Activity: 934 mg/dL
Rattus norvegicus [8]
  Activity: 149 mg/dL
Rattus norvegicus [9]
  Activity: 192 mg/dL
Rattus norvegicus [10]
  Activity: 222 mg/dL
Rattus norvegicus [11]
  Activity: 263 mg/dL
Rattus norvegicus [12]
  Activity: 17.4 ng/mL
Rattus norvegicus [13]
  Activity: 12.8 ng/mL
Rattus norvegicus [14]
  Activity: 1.2 mg/dL
Rattus norvegicus [15]
  Activity: 14.2 ng/mL
Rattus norvegicus [16]
  Activity: 8.9 ng/mL
Rattus norvegicus [17]
  Activity: 9.9 ng/mL
Rattus norvegicus [18]
  Activity: 1.1 mg/dL
Rattus norvegicus [19]
  Activity: 100 mg/dL
Rattus norvegicus [20]
  Activity: 26 mg/dL
Rattus norvegicus [21]
  Activity: 29 mg/dL
Rattus norvegicus [22]
  Activity: 43 mg/dL

## CC(C)(CO)CCCCCOCCCCCC(C)(C)CO
Rattus norvegicus [23]
  Activity: 114 mg/dL
Rattus norvegicus [24]
  Activity: 1159 mg/dL
Rattus norvegicus [25]
  Activity: 191 mg/dL
Rattus norvegicus [26]
  Activity: 0.7 mg/dL
Rattus norvegicus [27]
  Activity: 113 mg/dL
Rattus norvegicus [28]
  Activity: 55 mg/dL
Rattus norvegicus [29]
  Activity: 83 mg/dL
Rattus norvegicus [30]
  Activity: 424 mg/dL
Rattus norvegicus [31]
  Activity: 115 mg/dL
Rattus norvegicus [32]
  Activity: 167 mg/dL
Rattus norvegicus [33]
  Activity: 119 mg/dL
Rattus norvegicus [34]
  Activity: 141 mg/dL
Rattus norvegicus [35]
  Activity: 134 mg/dL
Rattus norvegicus [36]
  Activity: 11.4 ng/mL
Rattus norvegicus [37]
  Activity: 12.2 ng/mL
Rattus norvegicus [38]
  Activity: 14.8 ng/mL
Rattus norvegicus [39]
  Activity: 12.4 ng/mL
Rattus norvegicus [40]
  Activity: 10.4 ng/mL
Rattus norvegicus [41]
  Activity: 26 mg/dL
Rattus norvegicus [42]
  Activity: 4.4 ng/mL
Rattus norvegicus [43]
  Activity: 29 mg/dL
Rattus norvegicus [44]
  Activity: 40 mg/dL
